Assay results: ChEMBL document CHEMBL4014339, “Discovery of 1,4-Benzodiazepine-2,5-dione (BZD) Derivatives as Dual Nucleotide Binding Oligomerization Domain Containing 1/2 (NOD1/NOD2) Antagonists Sensitizing Paclitaxel (PTX) To Suppress Lewis Lung Carcinoma (LLC) Growth in Vivo” (J Med Chem, 2017)
The source made the active and inactive calls.

Columns and labels:
[1] = biological target: T1, Nucleotide-binding oligomerization domain-containing protein 1 (Homo sapiens) (UniProt Q9Y239); experiment: Inhibition of human NOD1 expressed in HEK293 cells assessed as reduction in C12-iE-DAP-stimulated IL8 secretion preincubated with compound followed by C12-iE-DAP stimulation measured after 24 hrs by ELISA; assay type: cell-based
T1 sequence (whole entry): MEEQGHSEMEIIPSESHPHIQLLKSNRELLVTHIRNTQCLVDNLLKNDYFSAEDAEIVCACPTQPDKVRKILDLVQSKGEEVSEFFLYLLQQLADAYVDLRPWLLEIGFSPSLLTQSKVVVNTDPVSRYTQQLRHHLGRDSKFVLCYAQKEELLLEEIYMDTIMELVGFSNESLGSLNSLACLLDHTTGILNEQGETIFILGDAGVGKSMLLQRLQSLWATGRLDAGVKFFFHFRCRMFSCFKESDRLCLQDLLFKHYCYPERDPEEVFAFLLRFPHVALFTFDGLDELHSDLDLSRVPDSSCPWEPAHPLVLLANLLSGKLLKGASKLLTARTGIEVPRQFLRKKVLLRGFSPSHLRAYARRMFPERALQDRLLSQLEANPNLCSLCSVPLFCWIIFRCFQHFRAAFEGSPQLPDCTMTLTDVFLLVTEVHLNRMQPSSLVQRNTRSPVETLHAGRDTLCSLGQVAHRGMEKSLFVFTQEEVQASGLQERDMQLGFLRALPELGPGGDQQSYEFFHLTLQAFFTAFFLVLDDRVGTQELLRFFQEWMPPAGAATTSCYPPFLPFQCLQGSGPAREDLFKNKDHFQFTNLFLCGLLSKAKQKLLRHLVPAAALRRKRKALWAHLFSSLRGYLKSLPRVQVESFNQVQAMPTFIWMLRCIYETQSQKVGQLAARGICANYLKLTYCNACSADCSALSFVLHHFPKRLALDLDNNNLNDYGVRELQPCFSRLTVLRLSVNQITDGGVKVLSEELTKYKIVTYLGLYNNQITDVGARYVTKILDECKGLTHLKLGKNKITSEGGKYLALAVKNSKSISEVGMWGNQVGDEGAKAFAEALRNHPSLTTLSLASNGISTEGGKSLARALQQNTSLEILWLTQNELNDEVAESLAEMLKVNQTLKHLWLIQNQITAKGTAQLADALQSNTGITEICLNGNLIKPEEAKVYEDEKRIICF

[2] = biological target: T2, Nucleotide-binding oligomerization domain-containing protein 1 (Homo sapiens, UniProt Q9Y239); experiment: Antagonist activity at human NOD1 expressed in HEK-blue cells assessed as inhibition of C12-iE-DAP-stimulated cell activation preincubated for 3 hrs followed by C12-iE-DAP addition measured after 20 hrs by SEAP reporter gene assay; assay type: cell-based
T2 sequence (Q9Y239 whole entry): T1 sequence (whole entry)
Outline: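 HEK-Blue hNOD1 or hNOD2 cells preincubated with compound 3 h, then stimulated 20 h with C12-iE-DAP 50 ng/mL (NOD1) or MDP 100 ng/mL (NOD2); SEAP in supernatant quantified. Primary screen at 10 μM, hits repeated in triplicate; IC50 from dose-response, mean ± SD (n = 3), only for compounds reaching ≥50% inhibition at the screening concentration.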

[3] = biological target: Receptor-interacting serine/threonine-protein kinase 2 (Homo sapiens) (UniProt O43353); experiment: Inhibition of recombinant human N-terminal GST tagged RIPK2 (1 to 299 residues) expressed in baculovirus infected Sf9 insect cells assessed as decrease in MBP phosphorylation at 10 uM preincubated with compound followed by ATP addition measured after 60 mins by ADP-Glo assay
Sequence of Receptor-interacting serine/threonine-protein kinase 2 (Homo sapiens) (O43353 whole entry, the tested form may be a part): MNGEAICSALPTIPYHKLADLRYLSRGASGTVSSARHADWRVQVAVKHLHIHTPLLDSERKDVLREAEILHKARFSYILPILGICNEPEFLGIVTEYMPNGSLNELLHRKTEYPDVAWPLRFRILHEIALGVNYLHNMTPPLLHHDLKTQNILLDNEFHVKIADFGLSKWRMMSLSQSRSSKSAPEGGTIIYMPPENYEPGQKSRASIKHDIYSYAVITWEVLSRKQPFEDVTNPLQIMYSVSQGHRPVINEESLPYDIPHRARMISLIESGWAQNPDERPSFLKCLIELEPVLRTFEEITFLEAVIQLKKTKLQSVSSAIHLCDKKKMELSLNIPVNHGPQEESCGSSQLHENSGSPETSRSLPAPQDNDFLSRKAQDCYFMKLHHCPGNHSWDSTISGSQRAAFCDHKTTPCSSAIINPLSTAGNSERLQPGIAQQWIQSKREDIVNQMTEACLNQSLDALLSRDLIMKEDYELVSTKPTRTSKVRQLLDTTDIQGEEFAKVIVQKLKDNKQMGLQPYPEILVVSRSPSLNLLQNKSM

[4] = biological target: T3, Nucleotide-binding oligomerization domain-containing protein 2 (Homo sapiens, UniProt Q9HC29); experiment: Inhibition of NOD2 in human PBMC-derived macrophages assessed as reduction in MDP-stimulated p38 phosphorylation at 1 to 10 uM preincubated for 1 hr followed by MDP stimulation for 1 hr by Western blot analysis
T3 sequence (Q9HC29 whole entry, the tested form may be a part): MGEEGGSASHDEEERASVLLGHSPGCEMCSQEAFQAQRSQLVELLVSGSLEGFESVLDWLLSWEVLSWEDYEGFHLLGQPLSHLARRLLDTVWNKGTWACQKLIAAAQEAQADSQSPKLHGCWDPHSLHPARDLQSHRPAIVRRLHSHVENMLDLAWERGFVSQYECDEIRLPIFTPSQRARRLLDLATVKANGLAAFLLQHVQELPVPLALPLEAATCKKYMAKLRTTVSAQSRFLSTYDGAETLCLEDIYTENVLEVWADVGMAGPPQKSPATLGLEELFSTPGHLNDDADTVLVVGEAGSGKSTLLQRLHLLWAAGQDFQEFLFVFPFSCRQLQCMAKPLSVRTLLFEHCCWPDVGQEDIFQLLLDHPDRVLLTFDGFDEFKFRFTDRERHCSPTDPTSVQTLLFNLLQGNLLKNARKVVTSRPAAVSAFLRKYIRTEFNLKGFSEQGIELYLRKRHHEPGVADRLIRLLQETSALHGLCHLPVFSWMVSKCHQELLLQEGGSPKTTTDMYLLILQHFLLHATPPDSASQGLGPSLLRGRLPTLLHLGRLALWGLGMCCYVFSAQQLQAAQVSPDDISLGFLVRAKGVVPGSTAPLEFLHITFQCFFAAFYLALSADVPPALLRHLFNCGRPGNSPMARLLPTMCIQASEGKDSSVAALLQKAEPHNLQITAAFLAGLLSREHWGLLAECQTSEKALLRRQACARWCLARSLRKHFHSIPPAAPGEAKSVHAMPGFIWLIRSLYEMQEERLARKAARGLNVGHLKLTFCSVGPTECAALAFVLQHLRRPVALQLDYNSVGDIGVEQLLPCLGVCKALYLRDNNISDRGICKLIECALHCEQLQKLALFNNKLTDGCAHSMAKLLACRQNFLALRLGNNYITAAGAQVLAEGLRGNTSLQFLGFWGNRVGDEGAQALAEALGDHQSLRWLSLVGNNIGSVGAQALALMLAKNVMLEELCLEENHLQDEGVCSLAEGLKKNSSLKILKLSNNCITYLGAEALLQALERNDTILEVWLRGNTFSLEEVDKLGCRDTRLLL

[5] = biological target: T3, Nucleotide-binding oligomerization domain-containing protein 2; experiment: Inhibition of NOD2 in human PBMC-derived macrophages assessed as reduction in MDP-stimulated IL6 mRNA expression at 10 uM preincubated for 1 hr followed by MDP stimulation for 90 mins by RT-qPCR analysis
Outline: (§1)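 Human CD14+ monocytes from donor PBMC, differentiated 7 days with M-CSF 20 ng/mL to macrophages; 1.0 × 10^6 cells pretreated 1 h with compound (final 0.1% DMSO), then C12-iE-DAP 500 ng/mL or MDP 5 μg/mL for 90 min. IL-6/TNF-α mRNA by qRT-PCR, normalized to GAPDH; stimulated response set to 100%.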

[6] = biological target: T3, Nucleotide-binding oligomerization domain-containing protein 2; experiment: Inhibition of NOD2 in human PBMC-derived macrophages assessed as reduction in MDP-stimulated TNFalpha mRNA expression at 10 uM preincubated for 1 hr followed by MDP stimulation for 90 mins by RT-qPCR analysis; outline: as §1
[7] = biological target: Tumor necrosis factor (Homo sapiens) (UniProt P01375); experiment: Inhibition of recombinant human TNFalpha expressed in HEK-Blue cells assessed as reduction in SEAP release preincubated for 3 hrs measured after 20 hrs by spectrophotometric analysis; assay type: cell-based
Sequence of Tumor necrosis factor (Homo sapiens) (P01375 whole entry, the tested form may be a part): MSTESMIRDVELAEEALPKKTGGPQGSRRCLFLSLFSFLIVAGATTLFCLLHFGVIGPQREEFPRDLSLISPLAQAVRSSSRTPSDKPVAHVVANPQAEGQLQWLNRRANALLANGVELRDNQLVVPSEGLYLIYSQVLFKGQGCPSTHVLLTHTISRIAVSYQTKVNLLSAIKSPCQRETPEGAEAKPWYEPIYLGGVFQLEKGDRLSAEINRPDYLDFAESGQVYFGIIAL

[8] = biological target: T1, Nucleotide-binding oligomerization domain-containing protein 1 (Homo sapiens); experiment: Inhibition of NOD1 in human THP1 cells assessed as reduction of C12-iE-DAP-mediated decrease in IkBalpha levels at 1 to 10 uM preincubated for 1 hr followed by C12-iE-DAP addition measured after 45 mins by Western blot analysis; assay type: cell-based
Outline: (§2)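 PMA (20 ng/mL, 48 h)-differentiated THP1 macrophages rested 24 h in PMA-free medium, serum-starved (0.1% FBS) overnight, pretreated 1 h with compound, stimulated 45 min with C12-iE-DAP 50 ng/mL. Lysates run on 8% SDS-PAGE, immunoblotted for phospho and total RIP2, p38, JNK, ERK and IκBα.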

[9] = biological target: T3, Nucleotide-binding oligomerization domain-containing protein 2; experiment: Inhibition of NOD2 in human PBMC-derived macrophages assessed as reduction in MDP-stimulated IL6 mRNA expression preincubated for 1 hr followed by MDP stimulation for 90 mins by RT-qPCR analysis; outline: as §1
[10] = biological target: T1, Nucleotide-binding oligomerization domain-containing protein 1 (Homo sapiens); experiment: Inhibition of NOD1 in human PBMC-derived macrophages assessed as reduction of C12-iE-DAP-mediated decrease in IkBalpha levels at 1 to 10 uM preincubated for 1 hr followed by C12-iE-DAP stimulation for 45 mins by Western blot analysis
[11] = biological target: Toll-like receptor 2 (Homo sapiens) (UniProt O60603); experiment: Inhibition of human TLR2 expressed in HEK-Blue cells assessed as reduction in Pam3CSK4-stimulated SEAP release preincubated for 3 hrs followed by Pam3CSK4 addition measured after 20 hrs by spectrophotometric analysis; assay type: cell-based
Sequence of Toll-like receptor 2 (Homo sapiens) (O60603 whole entry, the tested form may be a part): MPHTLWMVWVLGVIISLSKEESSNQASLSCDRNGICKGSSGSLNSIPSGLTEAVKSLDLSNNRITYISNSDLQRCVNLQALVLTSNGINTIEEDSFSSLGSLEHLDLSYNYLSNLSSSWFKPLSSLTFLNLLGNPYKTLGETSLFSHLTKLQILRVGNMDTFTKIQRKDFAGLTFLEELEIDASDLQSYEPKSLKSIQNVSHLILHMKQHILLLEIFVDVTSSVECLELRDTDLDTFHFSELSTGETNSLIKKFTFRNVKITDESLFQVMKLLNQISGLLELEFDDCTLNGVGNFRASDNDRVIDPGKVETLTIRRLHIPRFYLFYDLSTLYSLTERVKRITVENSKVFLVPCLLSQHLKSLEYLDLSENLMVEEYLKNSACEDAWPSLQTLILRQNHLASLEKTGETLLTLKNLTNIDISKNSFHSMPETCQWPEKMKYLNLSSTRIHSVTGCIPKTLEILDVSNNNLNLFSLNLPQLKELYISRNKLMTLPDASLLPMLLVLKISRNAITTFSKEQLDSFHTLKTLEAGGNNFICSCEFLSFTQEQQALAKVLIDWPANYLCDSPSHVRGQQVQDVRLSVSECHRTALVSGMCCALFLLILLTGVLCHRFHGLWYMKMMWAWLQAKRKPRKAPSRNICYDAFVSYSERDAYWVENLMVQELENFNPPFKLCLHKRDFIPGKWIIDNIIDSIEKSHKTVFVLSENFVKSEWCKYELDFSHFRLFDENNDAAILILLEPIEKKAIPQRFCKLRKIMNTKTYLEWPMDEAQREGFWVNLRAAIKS

[12] = biological target: T1, Nucleotide-binding oligomerization domain-containing protein 1 (Homo sapiens); experiment: Inhibition of NOD1 in human THP1 cells assessed as suppression of C12-iE-DAP-stimulated JNK phosphorylation at 1 to 10 uM preincubated for 1 hr followed by C12-iE-DAP stimulation after 45 mins by Western blot analysis; assay type: cell-based; outline: as §2
[13] = organism: Homo sapiens; experiment: Inhibition of human SEAP assessed as decrease in substrate hydrolysis at 10 uM
[14] = biological target: T1, Nucleotide-binding oligomerization domain-containing protein 1 (Homo sapiens); experiment: Inhibition of NOD1 in human THP1 cells assessed as suppression of C12-iE-DAP-stimulated RIP2 phosphorylation at 1 to 10 uM preincubated for 1 hr followed by C12-iE-DAP stimulation after 45 mins by Western blot analysis; assay type: cell-based; outline: as §2

CCCNC(=O)CC[C@H]1NC(=O)c2cc(Oc3cccc(N(C)C)c3)c(NC(=O)COCc3ccccc3)cc2NC1=O
2360 nM: IC50 [2]
active: inhibition [1] Dose-dependent effect | inhibition [4] | inhibition [5] | inhibition [6] | inhibition [8] | inhibition [9] Dose-dependent effect | inhibition [10] | inhibition [12] | inhibition [14]
inactive: inhibition [3] | inhibition [7] | inhibition [11] | inhibition [13]
